According to ChEMBL document CHEMBL1649578, “Biofilm formation and effect of caspofungin on biofilm structure of Candida species bloodstream isolates” (2009):
Activity calls are given as the source filed them. The calls are words filed in the database; no cut-off is given here.

Assays:
[1] = test system: Candida albicans; assay: Antifungal activity against Candida albicans isolate CA4 biofilm assessed as viable fungal count per cm2 of silicone disk at 32 ug/ml after 48 hrs […]; format: functional
How it was run: (§1)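 Biofilms grown on serum-preconditioned silicone disks in RPMI 1640 for 24 h, PBS-washed, then exposed 48 h at 35°C on a rocker to caspofungin doubling dilutions spanning 0.25–128 μg/ml. Disks washed and sonicated/vortexed in PBS to release cells. Suspensions diluted in Butterfield buffer and plated on Sabouraud dextrose agar. Viable counts from three disks averaged as CFU/cm2.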

[2] = test system: Candida albicans; assay: Antifungal activity against Candida albicans isolate CA4 biofilm assessed as viable fungal count per cm2 of silicone disk at 64 ug/ml after 48 hrs […]; format: functional; how it was run: as §1
[3] = test system: Candida albicans; assay: Antifungal activity against Candida albicans isolate CA4 biofilm assessed as viable fungal count per cm2 of silicone disk at 128 ug/ml after 48 hrs […]; format: functional; how it was run: as §1
[4] = test system: Candida parapsilosis; assay: Antifungal activity against Candida parapsilosis isolate CP1 biofilm assessed as viable fungal count per cm2 of silicone disk at 0.25 ug/ml after 48 hrs […]; format: functional; how it was run: as §1
[5] = test system: Candida parapsilosis; assay: Antifungal activity against Candida parapsilosis isolate CP1 biofilm assessed as viable fungal count per cm2 of silicone disk at 0.5 ug/ml after 48 hrs […]; format: functional; how it was run: as §1
[6] = test system: Candida parapsilosis; assay: Antifungal activity against Candida parapsilosis isolate CP1 biofilm assessed as viable fungal count per cm2 of silicone disk at 1 ug/ml after 48 hrs […]; format: functional; how it was run: as §1
[7] = test system: Candida parapsilosis; assay: Antifungal activity against Candida parapsilosis isolate CP1 biofilm assessed as viable fungal count per cm2 of silicone disk at 2 ug/ml after 48 hrs […]; format: functional; how it was run: as §1
[8] = test system: Candida parapsilosis; assay: Antifungal activity against Candida parapsilosis isolate CP1 biofilm assessed as viable fungal count per cm2 of silicone disk at 4 ug/ml after 48 hrs […]; format: functional; how it was run: as §1
[9] = test system: Candida parapsilosis; assay: Antifungal activity against Candida parapsilosis isolate CP1 biofilm assessed as viable fungal count per cm2 of silicone disk at 8 ug/ml after 48 hrs […]; format: functional; how it was run: as §1
[10] = test system: Candida parapsilosis; assay: Antifungal activity against Candida parapsilosis isolate CP1 biofilm assessed as viable fungal count per cm2 of silicone disk at 16 ug/ml after 48 hrs […]; format: functional; how it was run: as §1
[11] = test system: Candida parapsilosis; assay: Antifungal activity against Candida parapsilosis isolate CP1 biofilm assessed as viable fungal count per cm2 of silicone disk at 32 ug/ml after 48 hrs […]; format: functional; how it was run: as §1
[12] = test system: Candida parapsilosis; assay: Antifungal activity against Candida parapsilosis isolate CP1 biofilm assessed as viable fungal count per cm2 of silicone disk at 64 ug/ml after 48 hrs […]; format: functional; how it was run: as §1
[13] = test system: Candida parapsilosis; assay: Antifungal activity against Candida parapsilosis isolate CP1 biofilm assessed as viable fungal count per cm2 of silicone disk at 128 ug/ml after 48 hrs […]; format: functional; how it was run: as §1
[14] = test system: Candida tropicalis; assay: Antifungal activity against Candida tropicalis isolate CT8 biofilm assessed as viable fungal count per cm2 of silicone disk at 0.25 ug/ml after 48 hrs […]; format: functional; how it was run: as §1
[15] = test system: Candida tropicalis; assay: Antifungal activity against Candida tropicalis isolate CT8 biofilm assessed as viable fungal count per cm2 of silicone disk at 0.5 ug/ml after 48 hrs […]; format: functional; how it was run: as §1
[16] = test system: Candida tropicalis; assay: Antifungal activity against Candida tropicalis isolate CT8 biofilm assessed as viable fungal count per cm2 of silicone disk at 1 ug/ml after 48 hrs […]; format: functional; how it was run: as §1
[17] = test system: Candida tropicalis; assay: Antifungal activity against Candida tropicalis isolate CT8 biofilm assessed as viable fungal count per cm2 of silicone disk at 2 ug/ml after 48 hrs […]; format: functional; how it was run: as §1
[18] = test system: Candida tropicalis; assay: Antifungal activity against Candida tropicalis isolate CT8 biofilm assessed as viable fungal count per cm2 of silicone disk at 4 ug/ml after 48 hrs […]; format: functional; how it was run: as §1
[19] = test system: Candida tropicalis; assay: Antifungal activity against Candida tropicalis isolate CT8 biofilm assessed as viable fungal count per cm2 of silicone disk at 8 ug/ml after 48 hrs […]; format: functional; how it was run: as §1
[20] = test system: Candida tropicalis; assay: Antifungal activity against Candida tropicalis isolate CT8 biofilm assessed as viable fungal count per cm2 of silicone disk at 16 ug/ml after 48 hrs […]; format: functional; how it was run: as §1
[21] = test system: Candida tropicalis; assay: Antifungal activity against Candida tropicalis isolate CT8 biofilm assessed as viable fungal count per cm2 of silicone disk at 32 ug/ml after 48 hrs […]; format: functional; how it was run: as §1
[22] = test system: Candida tropicalis; assay: Antifungal activity against Candida tropicalis isolate CT8 biofilm assessed as viable fungal count per cm2 of silicone disk at 64 ug/ml after 48 hrs […]; format: functional; how it was run: as §1
[23] = test system: Candida tropicalis; assay: Antifungal activity against Candida tropicalis isolate CT8 biofilm assessed as viable fungal count per cm2 of silicone disk at 128 ug/ml after 48 hrs […]; format: functional; how it was run: as §1
[24] = test system: Candida albicans; assay: Antifungal activity against Candida albicans isolate CA4 biofilm assessed as assessed as decrease in preformed fungal biofilm formation at 128 ug/ml after 48 hrs by scanning electron microscopy; format: functional, organism-based
How it was run: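 Silicone disks preconditioned 24 h at 37°C in heat-inactivated human serum, seeded with 1 × 10^6 CFU/ml in MOPS-buffered RPMI 1640 (pH 7.0), 1.5 h attachment at 37°C with shaking, then grown 24 h. Washed biofilms exposed to 1.0, 16 or 128 μg/ml caspofungin in RPMI 1640, 48 h at 35°C on a rocker. Untreated controls in RPMI only. Fixed in 5% glutaraldehyde/cacodylate (pH 6.2), ethanol-dehydrated, HMDS air-dried, examined by SEM. Run in triplicate.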

For CC[C@H](C)C[C@H](C)CCCCCCCCC(=O)N[C@H]1C[C@@H](O)[C@@H](NCCN)NC(=O)[C@@H]2[C@@H](O)CCN2C(=O)[C@H]([C@H](O)CCN)NC(=O)[C@H]([C@H](O)[C@@H](O)c2ccc(O)cc2)NC(=O)[C@@H]2C[C@@H](O)CN2C(=O)[C@H]([C@@H](C)O)NC1=O [CASPOFUNGIN], the log10cfu [1] was 5.6, the log10cfu [2] was 4.6 and the log10cfu [3] was 3.5. The log10cfu [4] was 0, the log10cfu [5] was 0 and the log10cfu [6] was 0. For the same compound, the log10cfu [7] was 0, the log10cfu [8] was 5.1 and the log10cfu [9] was 5.2. For the same compound, the log10cfu [10] was 4.5, the log10cfu [11] was 4.2 and the log10cfu [12] was 3.6. It also gave a log10cfu [13] of 2.7, a log10cfu [14] of 6.4 and a log10cfu [15] of 6.2. The log10cfu [16] was 5.7, the log10cfu [17] was 5.9 and the log10cfu [18] was 5.7. For the same compound, the log10cfu [19] was 5.7, the log10cfu [20] was 5.7 and the log10cfu [21] was 5.4. For the same compound, the log10cfu [22] was 5, the log10cfu [23] was 3.3 and the Activity [24] was “Active”.
